Yeast growth inh: reduces growth of yeast BB579 in restrictive medium; inhibition, % at 10 µM; S. cerevisiae BB579 growth, OD615, 48 h; 140,000 tested, 0.51% active;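 active = inhibition above a set limit, 3 SD over the mean compound inhibition, cut at about 44% in these data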
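System: DeaD yeast strain BB579; buffer or medium: CSMM-D dextrose restrictive medium; technique: OD at 615 nm; schedule: 4 h cell preincubation, 48 h compound exposure, 30 °C humidified; doses: single 10 µM dose; controls: amphotericin B 10 µg/mL, positive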
Yeast lifespan up: yeast lifespan extension | S. cerevisiae growth with nicotinamide, OD615; deaD strain in restrictive glucose medium | inhibition of the nicotinamide effect, % at 10 µM | 130,000 tested, 0.68% active | AID 775;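 active = inhibition above a set limit, placed 3 SD over the median of all compounds, cut at about 26% in these data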;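 also: 0% = nicotinamide-treated wells and 100% = cells grown without nicotinamide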
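Assay system: engineered S. cerevisiae DeaD replicative-lifespan strain, galactose-grown log-phase cells; Buffer or medium: CSMM-D glucose medium, restrictive; Probe or stimulus: nicotinamide 1.5 mM; Compound: single dose 10 µM compound, 0.25% DMSO; Schedule: 4 h preincubation then 48 h treatment at 30 °C; Technique: OD615 measurement.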
Measles CPE: protection of cells from measles virus. Measles virus-infected cells, CPE protection, absorbance. protection (pct of control), % at 4 µM. 140,000 tested, 1.5% active. AID 841; in the data active = protection mostly above about 24%, no sharp cut-off; inactive = mostly below about 26%
RAM network inh: blocks the yeast RAM network. S. cerevisiae dse1pr::URA3 reporter, 5-FOA growth OD615, 2 d; analog-sensitive cbk1-as2 kinase mutant strain. inhibition, % at 50 µM. 190,000 tested, 1.8% active;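 active = inhibition above a set limit, 3 SD over mean compound inhibition, cut at about 8.4% in these data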;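 also: 0% = DMSO-only wells with no growth and 100% = 10 µM 1-NA-PP1 full growth; inhibition rescues growth on 5-FOA so higher OD means more RAM inhibition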
Numbers without * were called inactive; · = not tested or not shown. An excerpt weighted towards active compounds, which were near 3.8% of everything screened.

SMILES	Yeast growth inh	Yeast lifespan up	Measles CPE	RAM network inh
O=C(Nc1ccccc1N1CCCCC1)c1ccc(-c2cccc(Cl)c2)o1	-24	0	1	9.5*
COc1ccc(C2=Nn3c(nnc3-c3ccccn3)SC2)cc1OC	-13	-1	8	-1
COc1ccc(CNC(=O)CSc2nnc(-c3ccc(NC(C)=O)cc3)n2C)cc1	48*	-27	5	1
CCOC(=O)c1c(C)n(C)c2ccc(OC)c(NC(=O)CCN3CCSCC3)c12	-36	-4	37*	-1
Cc1c(C(=O)N2CCOCC2)sc(NC(=O)Cc2ccccc2)c1C#N	·	·	·	6
CC(=O)Nc1nc(C)c(Oc2ccccc2)c(=O)[nH]1	-40	81*	6	0
O=C(NCC1CCCO1)C(c1cccs1)N(C(=O)c1ccc(-c2ccccc2)[nH]1)C1CCCC1 (stereo not drawn)	-16	-5	51*	2
Cc1ccc(S(=O)(=O)N(CC(=O)Nc2ccccc2C(=O)O)c2ccc(Cl)cc2)cc1	·	·	·	8.5*
COc1cc([N+](=O)[O-])cc2cc(C(=O)N3CCN=C3c3ccccc3)c(=O)oc12	·	·	·	8.9*
CCOC(=O)c1c(CSC(=N)N)n(-c2ccc(C)cc2)c2cc(Br)c(OC(C)=O)cc12	-93	-8	0	11*
C/C(=N/NC(=O)c1cccc(N2CCCC2=O)c1)c1ccncc1	·	·	·	6
CCOC(=O)c1cc2occc2n1CCCN1C(=O)c2ccccc2C1=O	-42	-12	5	9.2*
Cc1ccc(OCC(O)CN2C(=O)NC(C)(C)C2=O)cc1 (stereo not drawn)	-5	·	13	0
O=C(NCc1ccc2c(c1)OCO2)c1ccc(CSCc2ccccc2Cl)o1	-14	0	10	11*
Cc1ccc(NC(=O)CCC(=O)OCC(=O)c2ccc(Oc3ccc([N+](=O)[O-])cc3)cc2)cc1C	-11	-3	2	11*
CCSc1nnc(NC(=O)c2cccnc2Cl)s1	-12	·	5	-1
CC(C)(C)NS(=O)(=O)c1ccc(NS(C)(=O)=O)cc1	-8	-8	45*	2
COC(=O)c1cc2c(-c3ccccc3)cc3ccccn3c-2c1C(=O)OC	-35	-16	79*	6
Cc1cc(NC(=O)COc2ccc(N(C)S(=O)(=O)c3ccccc3)cc2)no1	-6	-12	64*	1
O=C(Nc1ccc(N=Nc2ccccc2)c(NC(=O)C2CCCO2)c1)C1CCCO1 (stereo not drawn)	1	-4	22	0
Cn1cc(CNCCN2CCCCC2=O)c(-c2cccc(Cl)c2)n1	·	·	·	2
O=[N+]([O-])c1ccc(N=Nc2ccc(O)cc2O)cc1	83*	-12	5	2
Cc1ccc2c(c1)c1c(n2C)-c2[nH]ncc2CC1	99*	·	17	2
Cc1ccc(NC(=O)c2cc(C(=O)c3cc(Cl)ccc3O)cn(-c3ccc(C)cc3)c2=O)cc1	-45	0	5	8
CCOC(=O)C(=Cc1cc(=O)c(OC)co1)C(=O)OCC	-16	35*	0	0
SMILES	Yeast growth inh	Yeast lifespan up	Measles CPE	RAM network inh
COc1nccnc1NS(=O)(=O)c1ccc(NC(=O)c2cccc(C)c2)cc1	·	·	·	1
Cc1cccc(N2C(=O)CSC23CCCCC3)c1	·	·	·	0
COC(=O)c1sc(S(=O)(=O)N2CCC(C(=O)O)CC2)c(C(=O)OC)c1C	-1	-17	12	0
COCC(=O)OCC(=O)Nc1cc(C)c(C)cc1[N+](=O)[O-]	-4	-7	2	0
CCOc1ccc(CC(=O)Nc2ccc(-c3ccc4nnc(C)n4n3)cc2)cc1	·	·	·	7
CSC(=Nc1ccc(Cl)cc1)N[n+]1ccccc1	-7	2	8	1
O=C(O)C(Cc1ccccc1)N1C(=O)/C(=C/c2ccccc2)SC1=S (stereo not drawn)	-36	33*	3	5
CC(C)n1nc(C(=O)Oc2ccc(Cl)cc2)c2ccccc2c1=O	-32	29*	43	7
Cc1ccc2nsnc2c1S(=O)(=O)NCc1ccncc1	-3	-3	6	1
CCCCCCC(=O)NC(Nc1ccc(S(N)(=O)=O)cc1)C(Cl)(Cl)Cl (stereo not drawn)	-6	-4	32*	0
Cc1ccc(S(=O)(=O)Nc2ccc(N=Nc3ccc(O)cc3)cc2)cc1	-17	-5	4	11*
CCN(CC)S(=O)(=O)c1ccc(NC(=O)CSc2cccc[n+]2[O-])cc1	65*	-5	4	-1
Fc1ccccc1Cc1noc(CN2CCC(OCc3cccnc3)CC2)n1	·	·	·	0
Cn1c(=O)[nH]c(=O)c2c1nc(N1CCOCC1)n2CC(=O)c1ccccc1	·	·	·	0
Cc1ccc(NC(=O)CCCSc2ccccc2)cc1S(=O)(=O)N1CCOCC1	·	·	·	8.9*
Cc1ccc(-c2nn(-c3ccccc3)cc2/C=C(\C#N)C(=O)NCc2ccccc2)cc1	-24	2	3	6
CCN(Cc1ccccc1)C(=O)c1ccc(CNS(=O)(=O)c2ccc(C)cc2)cc1	-27	9	8	11*
CCn1c(SCC(=O)Nc2nc3ccccc3s2)nnc1-c1ccc(OC)cc1	-19	-3	5	9.8*
O=C(c1ccc(C(=O)N2CCCc3ccccc32)s1)N1CCCc2ccccc21	84*	-17	5	0
O=C(CN1CCOCC1)Nc1cccc(Cl)c1Cl	2	-9	18	1
CCOC(=O)c1c(-c2ccccc2)csc1NC(=O)COc1ccc2c(C)cc(=O)oc2c1	-37	4	2	3
CC1CCC(C(C)C)C(OC(=O)CSc2n[nH]c(=O)[nH]c2=O)C1 (stereo not drawn)	-47	48*	13	2
CN(C(=O)CSc1nnnn1-c1ccccc1)C1CCS(=O)(=O)C1 (stereo not drawn)	·	·	·	-1
NC(=O)COC(=O)CCCSc1nc2ccccc2s1	·	·	·	0
COc1ccc(OC)c(Cc2nnc(CCC(=O)NC3C4CC5CC(C4)CC3C5)o2)c1 (stereo not drawn)	·	·	·	2
SMILES	Yeast growth inh	Yeast lifespan up	Measles CPE	RAM network inh
COc1cc(-c2csc(N3CCOCC3)n2)cc(OC)c1OC	-79	-11	56*	2
CC(=O)N(c1nc(CCl)cs1)c1cccc(C)c1C	·	·	·	2
CCCN1C(=O)c2cccc3c(N4CCCCC4)ccc(c23)C1=O	-21	0	24	4
CCOC(=O)CSc1nnc(CCCCCN2C(=O)c3cccc4cccc(c34)C2=O)o1	-60	10	16	11*
COc1cc(NS(=O)(=O)c2ccc(NC(=O)/C=C/c3ccc([N+](=O)[O-])cc3)cc2)ncn1	·	·	·	6
CC1COc2ccccc2N1C(=O)c1ccc(Cl)nc1 (stereo not drawn)	·	·	·	0
O=C(/C=C/c1ccc(Cl)cc1)NCc1ccco1	11	-7	18*	0
